# Screening data deposited in PubChem by several laboratories.
# STAT1 activator: STAT1 signaling activation; hit rate 2.6% among 200,000; NIH 3T3 STAT1-luciferase reporter, IFN-gamma, luminescence; 100% = IFN-gamma alone, no compound; activation (% of control), % at 5.5 µM; AID 932;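 active = activation above the screen-wide mean activation plus 3 SD, cut at about 130% in these data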;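 note: raw ratio to IFN-gamma control signal so 100% means no change and 0% no light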
# FLuc act counter: firefly luciferase counter-screen for stimulation assays. ATPlite luciferase biochemical, luminescence, 10 min; 0 = ATP-free wells, 1 = DMSO control. activation factor at 10 µM. 200,000 tested, under 10 active;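 active = luciferase activation factor, scaled between plate controls, of at least 2 with compound at 10 µM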
# Target sequence (P08659 whole entry, looked up): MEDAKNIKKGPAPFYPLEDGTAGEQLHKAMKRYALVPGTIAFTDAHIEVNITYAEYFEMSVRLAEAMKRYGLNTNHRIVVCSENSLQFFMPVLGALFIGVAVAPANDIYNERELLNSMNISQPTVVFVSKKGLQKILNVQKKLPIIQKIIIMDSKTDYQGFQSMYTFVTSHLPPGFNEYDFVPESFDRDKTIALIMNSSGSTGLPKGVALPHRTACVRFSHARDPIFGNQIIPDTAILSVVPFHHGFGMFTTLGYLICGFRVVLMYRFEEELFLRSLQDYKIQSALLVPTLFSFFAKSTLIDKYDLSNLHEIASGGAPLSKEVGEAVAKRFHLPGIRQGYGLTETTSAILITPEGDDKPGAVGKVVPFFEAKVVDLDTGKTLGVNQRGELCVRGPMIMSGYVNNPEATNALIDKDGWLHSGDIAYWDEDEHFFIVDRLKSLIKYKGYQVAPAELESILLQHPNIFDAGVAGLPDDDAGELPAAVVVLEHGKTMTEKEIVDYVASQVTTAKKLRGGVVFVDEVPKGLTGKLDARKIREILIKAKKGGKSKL
#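 test system = cell-free luciferase reagent | medium = PBS as buffer for the ATP substrate | dosing = test compounds dosed from 2 mM stocks in 100% DMSO | incubation = 10 min at ambient temperature | detection = luminescence measurement of luciferase light output | benchmarks = low control with PBS replacing ATP, high control enzyme plus ATP without compound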
# SDO1 yeast rescue: compounds rescuing growth of sdo1-depleted yeast, bone marrow failure model. S. cerevisiae sdo1-depleted JHY4D growth rescue, OD600 30 h; hits give high values; pdr5 snq2 efflux-pump mutant strain. z-score at 10 µM. hit rate 0.21% among 140,000;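 active = z-score above 3 at both the 24 hr and the 30 hr optical density reads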;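 note: z-score against mean and SD of all compound wells on the same plate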
# APP 5'UTR act: activates APP 5'UTR luciferase reporter; SH-SY5Y APP 5'UTR luciferase reporter, luminescence; zero percent = DMSO vehicle wells; activation, % at 2 µM; hit rate 1% among 190,000;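 active = activation above a set limit, based on mean plus 3 SD of controls, cut at about 140% in these data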
# FLuc inhib CS: Photinus pyralis luciferase inhibition counter-screen; ATPLite firefly luciferase biochemical luminescence, 10 min; inhibition, % at 10 µM; hit rate 1.5% among 200,000; AID 1006;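 active = inhibition above about 50% when tested at 10 µM, limit read from the data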
# NF-kB neuron act: NF-kB expression increase, human neuronal cells | NF-kB reporter expression; hits give high values | fold change at 12.5 µM | hit rate 1.6% among 190,000 | AID 1239; in the data active = fold change above about 3.3
# * = called active by the depositor; . = not tested or not shown. Hits are enriched below; roughly 4.3% of the tested compounds scored in any of these assays.
SMILES,STAT1 activator,FLuc act counter,SDO1 yeast rescue,APP 5'UTR act,FLuc inhib CS,NF-kB neuron act
O=C(Nc1ccccc1)OCCOc1ccccc1,132.5*,1,1.19,87.5,-0.1,4.48*
CCCCSc1ncc(C(=O)OCC)c(N)n1,139.1*,0.7,-0.7,163.7*,29.5,6.79*
O=C1c2ccccc2C(=O)C1c1ccnc2ccccc12,60.7,0.1,-2,146.1*,91.2*,.
Cc1cc(C)n(C(=O)CCCn2nc(C)c([N+](=O)[O-])c2C)n1,102.7,1,.,-20.2,1.6,1
Cc1ccc(CN2CCCC(CO)(Cc3ccccc3C)C2)s1 (stereo unspecified),100.7,1,.,12.1,-3.8,.
CCCC(=O)Nc1ccc(NC(=O)c2ccccc2OC)cn1,96.2,1,1.21,9.3,-0.8,1
Cc1ccc(NCC(=O)Nc2cccc(S(=O)(=O)N(C)C)c2)c(Cl)c1,98.5,1,-0.15,2.6,3.6,1.21
O=C(CSc1nc2ccccc2o1)Nc1nc2ccc(Br)cc2s1,103.4,1.1,-1,4.5,-5.3,1.01
CCOC(=O)c1sc(NC(=O)c2cc3c(s2)CCC(C)C3)nc1C (stereo unspecified),97.9,1,-1.13,16.3,0.0,1.7
O=C(Nc1cccc(Cl)c1)Nc1nnc(CC2=CCCCC2)s1,97.7,1,0.39,-0.2,-2.1,1.24
Cc1ccnc(N2C(=O)c3cccc4c([N+](=O)[O-])ccc(c34)C2=O)c1,89.0,1,-2.6,-36.9,-2.8,4.7*
O=C(N/N=C/c1cccs1)c1ccccn1,120.9,0.5,0.16,123.4,51.1*,2.39
C=CCn1c(C)cc(C2=NNC(=NC(C)(C)C)SC2)c1C,107.8,0.1,-0.95,127.6,89.7*,0.37
Cc1cccc(-n2ncc3c(NCc4ccc5c(c4)OCO5)ncnc32)c1,106.3,1,-1.76,12.2,-4.3,1.19
CCNC(=O)COC(=O)c1cc(C)n(-c2ccccc2)c1C,104.7,0.9,.,26.3,5.7,2.01
Cc1ccc(/C(N)=N/OC(=O)Cc2cccs2)cc1,149.6*,0.9,-0.39,107.5,14.7,2.72
CSc1ccc(/C=C/C(=O)NC(=O)c2ccccc2O)cc1,95.7,0.1,.,89.0,86.2*,3.69*
COc1cc(CC(=O)NCc2ccc3c(c2)OCO3)cc(OC)c1OC,99.6,1,1.2,4.6,-0.6,1.31
O=C1/C(=C\Nc2ccc(OC(F)(F)F)cc2)CCN1c1ncccn1,131.1*,1,-0.33,.,-2.8,3.22
N/C(=N\OC(=O)N1CCOCC1)c1ccc(Br)cc1,116.2,0.9,.,34.0,13.1,1.27
CC(C)N(Cc1nc(-c2ccccc2)no1)C(=O)C(Cl)(Cl)Cl,94.7,1,.,-7.0,0.9,1.25
CCOC(=O)c1c(C)oc2c1c(CN1CCN(C(=O)OCC)CC1)c(O)c1ccccc12,99.7,1.1,-1.98,156.6*,-9.5,4.29*
CCOC(=O)c1c(C)[nH]c(C(=O)COC(=O)C2(C)CC2(Cl)Cl)c1C (stereo unspecified),117.6,1.1,-0.63,45.6,-7.1,1.63
COc1ccc(/C=C/C(=O)Nc2cc(C)on2)cc1,128.5,0.9,0.41,39.6,11.0,1.23
COc1cc(-c2ccccc2)nc2ccccc12,97.5,1,-0.71,-12.7,-0.9,1.16
SMILES,STAT1 activator,FLuc act counter,SDO1 yeast rescue,APP 5'UTR act,FLuc inhib CS,NF-kB neuron act
CC(OC(=O)C1=COCCO1)C(=O)Nc1ccccc1C#N (stereo unspecified),105.1,1.1,.,-4.4,-9.5,0.99
Cc1ccc(-c2nnc(SCC(=O)NC3CCS(=O)(=O)C3)nc2-c2ccc(C)cc2)cc1 (stereo unspecified),104.6,1.1,-0.19,-21.4,-7.6,1.12
c1ccc(-c2nnc3ccc(N4CCC5(CC4)OCCO5)nn23)cc1,108.6,1.1,-0.26,9.8,-6.4,3.58*
COC(=O)c1ccc(NN=Nc2ccc(C)cc2)cc1,137.0*,1,-0.05,72.0,2.7,1.74
CC(C)NC(=O)C12CC3CC(C1)CC(n1cnc(Cl)n1)(C3)C2,111.0,1,0.42,-0.4,-2.5,1.22
O=C(Nc1cccc(Br)c1)c1ccc(OC2CSC2)cc1,128.3,0.4,.,149.3*,58.4*,3
O=C(NN=C1C2CC3CC(C2)CC1C3)c1cccs1,121.8,1,0.26,131.4,1.4,2.24
